Measured values of several laboratories.
PADI4: Protein-arginine deiminase type-4 (PADI4, Homo sapiens, UniProt Q9UM07)
CA9: Carbonic anhydrase 9 (CA9, Homo sapiens, UniProt Q16790)
ART1: ART1 (Homo sapiens, UniProt P52961)
GUK1: GUK1 (Homo sapiens, UniProt Q16774)

N=C(CCl)NCCC[C@H](NC(=O)c1cnc2cc(Br)ccc2c1)C(=O)NCc1ccccc1  IC50 (PADI4; enzyme activity; inhibitor; fluorescence; with preincubation): 0.409 µM
O=C(OCc1cn(-c2ccc(Cl)cc2)nn1)c1ccc(=O)oc1  Ki (CA9; enzyme activity; inhibitor; stopped-flow): 21.9 µM
Nc1ncnc2c1ncn2[C@@H]1O[C@H](COP(=O)(O)OP(=O)(O)OC[C@H]2OC(O)[C@H](O)[C@@H]2O)[C@@H](O)[C@H]1O (some centres unmarked)  Ki (ART1; enzyme activity; inhibitor; fluorescence): 4900 µM
O=C(O)CCc1ccccc1  Kd (Inward rectifier potassium channel 2 (KCNJ2, Homo sapiens, UniProt P63252); binding; MST): 2110 µM
O=C(NCc1cn(-c2ccc([N+](=O)[O-])cc2)nn1)c1ccc(=O)oc1  Ki (CA9; enzyme activity; inhibitor; stopped-flow): 7.5 µM
Nc1ncnc2c1ncn2[C@@H]1O[C@H](CO[P@](=O)(O)O[P@](=O)(O)O[P@@](=O)(O)S)[C@@H](O)[C@H]1O  Kd (GUK1; binding; ITC): 40 µM
NC(=O)c1cccnc1  Ki (ART1; enzyme activity; inhibitor; fluorescence): 8300 µM
CN(C)c1ccc2cc(C(=O)N[C@@H](CCCN=C(N)CCl)C(=O)NCc3ccccc3)ccc2c1  IC50 (PADI4; enzyme activity; inhibitor; fluorescence; with preincubation): 2.86 µM
N#CSCc1cc(=O)oc2cc(O)ccc12  Ki (CA9; enzyme activity; inhibitor; stopped-flow): 0.0274 µM
Cc1cc(C)nc(Nc2ccc(C(=O)N[C@@H](CCCNC(=N)CCl)C(=O)NCc3ccccc3)cn2)c1  IC50 (PADI4; enzyme activity; inhibitor; fluorescence; with preincubation): 1.02 µM
Nc1nc2c(ncn2[C@@H]2O[C@H](COP(=O)(O)O)[C@@H](O)[C@H]2O)c(=O)[nH]1  Kd (GUK1; binding; ITC): 39 µM
CC[C@H](C)[C@H](NC(=O)[C@H](CCC(=O)O)NC(=O)[C@H](CO)NC(=O)[C@@H](NC(=O)[C@@H](N)CO)C(C)C)C(=O)N[C@@H](CCC(N)=O)C(=O)N[C@@H](CC(C)C)C(=O)N[C@@H](CCSC)C(=O)N[C@@H](Cc1cnc[nH]1)C(=O)N[C@@H](CC(N)=O)C(=O)N[C@@H](CC(C)C)C(=O)NCC(=O)N[C@@H](CCCCN)C(=O)N[C@@H](Cc1cnc[nH]1)C(=O)N[C@@H](CC(C)C)C(=O)N[C@@H](CC(N)=O)C(=O)N[C@@H](CO)C(=O)N[C@@H](CCSC)C(=O)N[C@@H](CCC(=O)O)C(=O)N[C@@H](CCCNC(=N)N)C(=O)N[C@H](C(=O)N[C@@H](CCC(=O)O)C(=O)N[C@@H](Cc1c[nH]c2ccccc12)C(=O)N[C@@H](CC(C)C)C(=O)N[C@@H](CCCNC(=N)N)C(=O)N[C@@H](CCCCN)C(=O)N[C@@H](CCCCN)C(=O)N[C@@H](CC(C)C)C(=O)N[C@@H](CCC(N)=O)C(=O)N[C@@H](CC(=O)O)C(=O)N[C@H](C(=O)N[C@@H](Cc1cnc[nH]1)C(=O)N[C@@H](CC(N)=O)C(=O)N[C@@H](Cc1ccccc1)C(N)=O)C(C)C)C(C)C  Kd (Albumin (ALB, Bos taurus, UniProt P02769); binding; BLI): 1.61 µM
N#CSCCCCOc1ccc2c(-c3ccccc3)cc(=O)oc2c1  Ki (CA9; enzyme activity; inhibitor; stopped-flow): 0.258 µM
Cc1ccc(-n2cc(CNC(=O)c3ccc(=O)oc3)nn2)cc1  Ki (CA9; enzyme activity; inhibitor; stopped-flow): 14.5 µM
